Tested on: Male Wistar rats
Assay: DEN model of hepatic fibrosis and inflammation, body weight and liver histology
Format: in vivo, rat
Settings: for collagen proportional area (CPA), Sirius Red: weekly 100 mg/kg i.p.
Method in brief: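 Male Wistar rats (190–220 g at start) got weekly i.p. DEN 100 mg/kg in PBS for 4 weeks, or PBS only as controls, and were sampled 1 or 7 days after the last dose. Formalin-fixed, paraffin-embedded 5 μm liver sections were stained with H&E, Sirius Red, and fibrin antibody (1:25). A pathologist scored modified Ishak HAI; CPA was the % Sirius Red area. Values are mean ± standard error, compared by t-test.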

CCN(CC)N=O [DEN, diethylnitrosamine]
HAI score for inflammation (0 – 4) (1 day post DEN): 3.54 ± 0.14 | fibrin immunostaining, area stained (1 day post DEN): 3.56 ± 1.35 | fibrosis Ishak score (0 – 6) (1 day post DEN): 3.62 ± 0.31 | collagen proportional area (CPA), Sirius Red (1 day post DEN): 3.14 ± 1.27% | HAI score for inflammation (0 – 4) (7 days post DEN): 1.61 ± 0.16 | fibrin immunostaining, area stained (7 days post DEN): 1.02 ± 0.58 | fibrosis Ishak score (0 – 6) (7 days post DEN): 3.82 ± 0.25 | collagen proportional area (CPA), Sirius Red (7 days post DEN): 3.30 ± 0.65%

From paper PMC7935409 (Investigative radiology, 2020)
